High-throughput results deposited in PubChem by several laboratories.
XBP1 UPR activ – activators of adaptive XBP1 UPR arm, primary screen, cell-based, CHO-XBP1 luciferase reporter, luminescence, uHTS. IRE1-XBP1 UPR activation; percent of tunicamycin response, DMSO as zero. 0.33% of 330,000 active. activation, % at 20 µM;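 active = versus positive control, 20 µM dose yields 30% or more activation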;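 also: 100% = tunicamycin at 10 µg/mL and 0% = DMSO only wells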
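Assay system: IRE1-XBP1 luciferase reporter CHO line. Input: 1000 cells/well. Buffer or medium: F12 with 10% serum. Doses: 20 µM, 1% DMSO. Times: overnight seeding at 37 °C, 6 h compound treatment at 37 °C. Technique: Steady-Glo luciferase glow luminescence, 10 min after reagent addition.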
Jurkat NFkB inh – inhibitors of induced NF-kB luciferase reporter, primary screen, TCR NF-kB activation inhibitor project, cell-based, luminescence, uHTS; Jurkat, PMA/ionomycin-induced NF-kB luciferase reporter; inhibition, % at 4 µM; 0.53% of 330,000 active; in the data active = inhibition above about 50%
UPR CHOP act – activators of apoptotic CHOP UPR arm, primary screen, cell-based, CHO-CHOP luciferase reporter, luminescence, uHTS | activation, % at 10 µM | 0.34% of 330,000 active | AID 449763, 2010 | UPR activation; percent of tunicamycin response over DMSO baseline;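 active = at 10 µM dose, activation of 40% or more, normalized to positive control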;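 also: 100% = tunicamycin at 10 µg/mL and 0% = DMSO alone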
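Test system: CHO CHOP reporter cells. Input: 500 CHO-CHOP cells per well. Medium: F12 with 10% FBS. Technique: luciferase luminescence. Measure: percent activation relative to tunicamycin control. Dosing: 10 µM compound, 0.5% DMSO. Timing: 16-18 h cell attachment, then 6 h compound exposure, 37 °C.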
697 NFkB inh – inhibitors of PMA/ionomycin-induced NF-kB reporter, 697 cells, primary screen, B-cell NF-kB inhibitor project, cell-based, luminescence, uHTS; 697 B-cell NF-kB luciferase reporter, 16 h; 0.33% of 330,000 active; inhibition, % at 4 µM; in the data active = inhibition above about 35%
CHOP inhibitor – inhibitors of CHOP promoter induction, primary screen, cell-based, unfolded protein response, luciferase reporter; CHO-K1 CHOP-promoter luciferase, tunicamycin-induced, 15-18 h; 3.8% of 220,000 active; inhibition, % at 10 µM; AID 2732, 2010;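 active = compounds that reduced the stress-induced luciferase reporter signal by more than about 70% of percent inhibition, limit read from the data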;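 also: 0% = tunicamycin plus vehicle and 100% = wells without tunicamycin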
CHOP inh conf – retest of CHOP induction inhibitors, confirmation, cell-based | shares compounds with CHOP inhibitor | 45% of 2,100 active | CHO-CHOP promoter luciferase reporter, tunicamycin-induced, luminescence | inhibition, % at 10 µM | AID 504437, 2011;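 active = mean of three repeat readings of reporter signal inhibition above a set limit, cut at about 70% in these data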;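 also: 0% = tunicamycin plus vehicle and 100% = wells lacking tunicamycin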
* = called active by the depositor; . = no result shown. This excerpt belongs to a sample that is enriched for hits.

SMILES | XBP1 UPR activ | Jurkat NFkB inh | UPR CHOP act | 697 NFkB inh | CHOP inhibitor | CHOP inh conf
Cc1nonc1NC(=O)CSc1nc(C23CC4CC(CC(C4)C2)C3)nc2ccccc12 | -1 | -2 | 0 | 14 | 100* | -2
Cc1ccc(C)c(NC(=O)c2cc(-c3cc(C)ccc3O)n[nH]2)c1 | 2 | -44 | 1 | -60 | . | .
CN(C)c1ccc(Sc2nnc(NC(=O)Nc3ccc(Cl)cc3Cl)s2)cc1 | 14 | 3 | 3 | -4 | 100* | 36
COc1ccc(-c2[nH]ncc2/C=C(/C#N)C(=O)NC2CCCCCC2)cc1 | 3 | 17 | 1 | -26 | 99* | 82*
COc1ccc(NC(=O)N(C)C[C@H]2Oc3c(NC(=O)C4CCCCC4)cccc3C(=O)N([C@H](C)CO)C[C@@H]2C)cc1 | 1 | -5 | 1 | 7 | . | .
CNC(CC(=O)c1ccc([N+](=O)[O-])cc1)C(Cl)(Cl)Cl (configuration not stated) | . | . | . | . | 110* | -12
CN1CCN(CC(=O)N2CCn3c4c(c5cc(C6CCCCC6)ccc53)CCCC42)CC1 (configuration not stated) | 26 | -8 | 9 | -17 | . | 132*
Cc1cccc(NC(=O)C2CCCN(S(=O)(=O)c3ccc4[nH]c(=O)ccc4c3)C2)c1 (configuration not stated) | 0 | -2 | -1 | -13 | . | .
COCCOC(=O)c1[nH]c2c(c1C)C(=O)CC(c1ccc(F)cc1)C2 (configuration not stated) | -3 | 46 | 0 | -6 | . | .
O=C(COC(=O)COc1ccccc1)NC1CCS(=O)(=O)C1 (configuration not stated) | 0 | 10 | -1 | -3 | . | .
Nc1c(C(=O)Nc2ccccc2)c2nc3ccccc3nc2n1CCCN1CCOCC1 | 1 | 5 | 4 | 13 | 100* | 39
O=C(Nc1ccc(F)c(Cl)c1)Nc1csc2ccccc12 | -2 | -8 | 13 | -36 | 99* | 26
Cc1ccc2nc(/C(C#N)=C/c3ccc(-c4cccc([N+](=O)[O-])c4)o3)[nH]c2c1 | . | . | . | . | 108* | 52
O=C(Nc1nc2ccccc2s1)C1CC(=O)N(c2ccc(Cl)cc2)C1 (configuration not stated) | 1 | 1 | -1 | 13 | 105* | 16
O=C(N/N=C/c1cccc([N+](=O)[O-])c1)c1cccc2cc[nH]c12 | -2 | -7 | 2 | 14 | 101* | -14
COc1cc(C(=O)Nc2cccc(-c3nc4cc(C)ccc4o3)c2C)cc(OC)c1OC | 6 | -13 | 1 | 7 | 108* | 16
CC(C)=CCc1c(O)ccc(C(=O)Cc2ccccc2)c1O | 1 | 9 | 2 | 0 | 106* | 6
O=C(N/N=C/c1ccco1)c1cc(-c2ccc3ccccc3c2)n[nH]1 | -4 | -14 | 0 | -31 | 110* | 4
O=C(CCN=C1NS(=O)(=O)c2ccccc21)OCc1ccccc1 | 0 | -8 | -2 | -40 | . | .
CC(Oc1ccc(Cl)cc1Cl)c1nc(-c2ccc(NC(=O)c3cccnc3)cc2)no1 (configuration not stated) | 0 | 18 | 4 | 17 | 47 | .
Cc1cc(C(=O)CN2C(=O)CN(C)C2=O)c(C)n1-c1cccc(S(=O)(=O)N2CCOCC2)c1 | 1 | 12 | -1 | 3 | 15 | .
O=C1CC(N2CCN(C3CC(=O)N(CCc4ccccc4)C3=O)CC2)C(=O)N1CCc1ccccc1 (configuration not stated) | -3 | -11 | -2 | 10 | 1 | .
COc1ccc(C(=O)Nc2nc3c(s2)Cc2cc(OC)ccc2-3)cc1 | -4 | 15 | 0 | 16 | 13 | .
COc1ccc(-c2nn(-c3ccccc3)cc2/C=C/C(=O)OCC(=O)Nc2ccc(C#N)cc2)cc1 | 0 | 7 | 3 | 4 | 66 | .
O=C(CSc1ccc(Cl)cc1)Nc1cccc(-c2nc3ccccc3[nH]2)c1 | 2 | -30 | 1 | -75 | 99* | -55
SMILES | XBP1 UPR activ | Jurkat NFkB inh | UPR CHOP act | 697 NFkB inh | CHOP inhibitor | CHOP inh conf
COC(=O)c1ccc(N2C(=O)CC(SCC(=O)Nc3ccc(OC)cc3)C2=O)cc1 (configuration not stated) | 1 | -5 | 2 | 9 | 15 | .
CCCCn1c(=O)[nH]c(=O)c2c1nc(-c1ccc(OCCC)c(OCC)c1)n2C | 8 | -31 | 3 | -64 | 101* | 91*
COc1ccc(N(CC(=O)Nc2cc(C)ccc2OC)S(=O)(=O)c2c(C)noc2C)cc1 | 0 | 14 | 0 | 8 | 8 | .
CNC(=O)c1ccc(CNC(=O)OCc2ccccc2)cc1 | 2 | 3 | 2 | -12 | 0 | .
Fc1ccc2[nH]c3c(N4CCN(c5ccccc5)CC4)ncnc3c2c1 | 0 | 27 | 1 | -21 | 61 | .
CC(C)(C)c1cc(/C=N/NC(=O)C[n+]2ccccc2)cc(C(C)(C)C)c1O | -5 | 1 | -1 | 7 | . | .
CN1CCN(NC(=O)c2cccc(C(F)(F)F)c2)CC1 | 0 | 10 | 1 | 11 | -11 | .
CC(=O)c1c(C)[nH]c(C(=O)OCC(=O)N(Cc2ccccc2)C(C)(C)C)c1C | -4 | 9 | 4 | 1 | . | .
CN(c1ccc(OCC(=O)NC2CCC(O)CC2)cc1)S(=O)(=O)c1ccc(Cl)cc1 (configuration not stated) | -2 | 10 | 1 | 17 | . | .
C=CCn1c(SCC(=O)c2[nH]c(C)c(C(=O)OC)c2C)nc2scc(-c3ccc(OC)c(OC)c3)c2c1=O | . | . | . | . | 102* | 120*
Cc1ccsc1CNS(=O)(=O)c1ccc(F)cc1 | -2 | 5 | 0 | -15 | . | .
Nc1ccc2c(c1)C(=O)c1ccccc1C2=O | 6 | -67 | 0 | -61 | . | .
C=CCOc1ccc(/C=C2\SC(=Nc3cccnc3)NC2=O)cc1 | 2 | -5 | 0 | -22 | 101* | -3
O=[N+]([O-])c1cc(CN2CCOCC2)c2cccnc2c1O | . | . | . | . | 19 | .
Cc1c(C(=O)OC/C(O)=C(\C#N)c2nc3ccccc3[nH]2)oc2ccc(Br)cc12 | 2 | 1 | 3 | 21 | 103* | 13
C=C(C)c1cccc(C(C)(C)NC(=O)Nc2ccc(C)cn2)c1 | 0 | -5 | 0 | -27 | 49 | .
Cc1cc(Cl)ccc1N=c1ssnc1Cl | 5 | 3 | -2 | -6 | 108* | 16
O=C(OCn1ncc(Br)c(Br)c1=O)c1c(F)cccc1F | . | . | . | . | . | 125*
COc1ccc(NC(=O)CN(C)C(=O)Cn2c(=O)oc3ccccc32)cc1 | 1 | -1 | 0 | 3 | . | .
Cc1ccc(NCC(=O)N/N=C\C(Br)=C\c2ccccc2)cc1 | -3 | -1 | 1 | -6 | 110* | 10
O=C(Nc1cccc(Cl)c1)NC1(C(=O)NCc2cccs2)CCCCC1 | -3 | 19 | -3 | -2 | 104* | 24
